The text below walks through data of ChEMBL document CHEMBL5149984, “Discovery of HN37 as a Potent and Chemically Stable Antiepileptic Drug Candidate” (J Med Chem, 2021).

Bounds are passed on as bounds.

Series [1] in a line: Metabolic stability in mouse liver microsomes assessed as half life. The class given is ADME, Microsome.
The nature of series [2]: Ratio of drug concentration in brain to plasma of MES induced Kunming mouse model of seizure.
Another series concerns the target CYP2C19 (Homo sapiens, UniProt P33261). The series can be described thus: Ratio of IC50 for human liver microsome CYP2C19 in absence of NADPH to IC50 for human liver microsome CYP2C19 in presence of NADPH. The settings on record: liver microsomes, read-out: Ratio IC50. (In general: Liver microsomes are vesicles of endoplasmic reticulum, rich in cytochrome P450 enzymes.)

Series [3] addresses T1, CYP3A4 (Homo sapiens, UniProt P08684). The series can be described thus: Inhibition of human liver microsome CYP3A4 at 0.10 to 50 uM preincubated with NADPH for 0.5 hrs followed by substrate addition by LC-MS/MS method relative to control. The class given is ADME. The settings on record: liver microsomes, dose 0.1-50 µM. In outline: (§1)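 Human liver microsomes preincubated 0.5 h with 0.10−50 μM compound, with or without NADPH, then CYP-specific probe substrates added (CYP3A4 with midazolam 1′-hydroxylation and with testosterone 6β-hydroxylation). Metabolites quantified by LC−MS/MS; % activity remaining computed against no-compound control. IC50 fitted by Probit model; ratio = IC50(−NADPH)/IC50(+NADPH).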

For another series, the target named is CYP2D6 (Homo sapiens, UniProt P10635). The series can be described thus: Inhibition of human liver microsome CYP2D6 at 0.10 to 50 uM preincubated with NADPH for 0.5 hrs followed by substrate addition by LC-MS/MS method relative to control. The class given is ADME. The conditions noted are these: liver microsomes, dose 0.1-50 µM.
Chain of CYP2D6 (P10635 whole entry): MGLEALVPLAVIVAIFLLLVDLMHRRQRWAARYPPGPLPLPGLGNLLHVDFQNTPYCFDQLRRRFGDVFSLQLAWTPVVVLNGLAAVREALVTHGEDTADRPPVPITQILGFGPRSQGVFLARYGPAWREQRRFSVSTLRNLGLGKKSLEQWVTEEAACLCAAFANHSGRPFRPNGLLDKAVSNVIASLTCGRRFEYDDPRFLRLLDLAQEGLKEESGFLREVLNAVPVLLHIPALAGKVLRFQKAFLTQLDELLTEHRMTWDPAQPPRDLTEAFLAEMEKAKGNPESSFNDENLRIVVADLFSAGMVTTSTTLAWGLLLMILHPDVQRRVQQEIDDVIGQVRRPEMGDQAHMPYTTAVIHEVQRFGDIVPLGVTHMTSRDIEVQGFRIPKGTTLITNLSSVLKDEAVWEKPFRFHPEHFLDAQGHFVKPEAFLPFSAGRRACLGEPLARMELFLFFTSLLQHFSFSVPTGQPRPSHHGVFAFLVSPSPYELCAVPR
Series [4] concerns Mus musculus. Nature of the series: Anticonvulsant activity in MES induced Kunming mouse model of seizure at 2.5 mg/kg, po after 0.25 to 2 hr. The conditions noted are these: time 0.25-2 hrs. In kind it is functional. A digest of the protocol: (§2)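 MES test in male KM mice. Compounds freshly suspended in 0.5% CMC-Na and given by gavage at 20 mL/kg; 160 V stimulus through ear clips. Protection scored as absence of hindlimb tonic extension; time course at 0.25, 0.5, 1 and 2 h, otherwise tested at 1 h. ED50 from dose−response by nonlinear regression; Fisher's exact test versus vehicle.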

Series [5] is described as follows: Ratio of AUC(0 to t) in Sprague-Dawley rat brain to plasma at 6 mg/kg, po measured upto 24 hrs by LC-MS/MS method. In kind it is ADME, organism-based. The settings on record: brain and plasma. A digest of the protocol:
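Male SD rats (180−220 g) given single oral doses of 2, 6 and 20 mg/kg; handled as in the mouse PK study (fasted 12 h before and 2 h after dosing, 5% DMSO/5% Tween 80/90% saline formulation). In a separate 6 mg/kg p.o. set, blood and brain were sampled together. Plasma and brain levels by LC−MS/MS.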

Series [6] has as its target T2, Potassium voltage-gated channel subfamily KQT member 2/member 3 (Rattus norvegicus) (UniProt O88943+O88944). The series can be described thus: Agonist activity at rat KCNQ2/3 channel expressed in CHO cells assessed as amplitude change of outward current at 0.1 uM by patch clamp method. The conditions noted are these: filed as agonist. In kind it is cell-based. A digest of the protocol:
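Whole-cell patch clamp at room temperature on CHO cells (DMEM/F12, 10% FBS) transiently co-transfected with EGFP and hKCNQ1, rKCNQ2, rKCNQ3 A278T, hKCNQ4 or hKCNQ5; KCNQ2/3 at 1:1 cDNA ratio. Pipette solution 145 mM KCl, 5 mM MgATP, pH 7.3; bath 140 mM NaCl, 5 mM KCl, pH 7.4, under perfusion. V1/2 from Boltzmann fits; I/I0 is current amplitude with versus without compound; n = 4−6.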
(In general: Patch clamp records ionic current or voltage across a cell membrane.)

The target of the next series is Cytochrome P450 2C8 (Homo sapiens, UniProt P10632). The series can be described thus: Time dependent inhibition of human liver microsome CYP2C8 preincubated for 0.5 hrs in presence of NADPH followed by substrate addition by LC-MS/MS method. In kind it is ADME, microsomes. In outline:
(§3)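 Human liver microsomes preincubated 0.5 h with 0.10–50 μM test compound, with or without NADPH, then CYP-specific probe substrate added and incubation continued. Metabolite measured by LC-MS/MS; % activity remaining relative to no-compound control; IC50 fitted by Probit model. For CYP3A4, midazolam 1′-hydroxylation and testosterone 6β-hydroxylation were read separately.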

The species entered for another series is Rattus norvegicus. The series can be described thus: Potency index, ratio of retigabine ED50 to test compound ED50 for anticonvulsant activity in MES induced rat model of seizure after 1 hr. The class given is functional.
The target of series [7] is T1, CYP3A4. Nature of the series: Ratio of IC50 for human liver microsome CYP3A4 using testosterone as substrate in absence of NADPH to IC50 for human liver microsome CYP3A4 using testosterone as substrate in presence of NADPH. The settings on record: liver microsomes, probe testosterone, read-out: Ratio IC50. In outline:
as §1

Series [8] in a line: Neurotoxicity in Kunming mouse assessed as motor impairment rate at 150 mg/kg, po after 1 hr by rotarod test. The settings on record: in vivo. The class given is toxicity, organism-based. In outline:
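Male KM mice dosed intragastrically with compound freshly suspended in 0.5% CMC-Na. Rotarod performance scored 1 h after dosing as the fraction of animals showing motor impairment. Fisher's exact test versus vehicle; TD50 from nonlinear dose−response fit.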
(The rotarod test checks motor coordination on a turning rod.)

Series [9] has as its target T2, Potassium voltage-gated channel subfamily KQT member 2/member 3 (Rattus norvegicus). Nature of the series: Potency index, ratio of retigabine EC50 to test compound EC50 for agonist activity at rat KCNQ2/3 channel expressed in CHO cells by patch clamp method. The class given is cell-based.
A further series deals with Cytochrome P450 1A2 (Homo sapiens, UniProt P05177). The series can be described thus: Time dependent inhibition of human liver microsome CYP1A2 preincubated for 0.5 hrs in presence of NADPH followed by substrate addition by LC-MS/MS method. In kind it is ADME, microsomes. In outline: as §3
Chain of Cytochrome P450 1A2 (P05177 whole entry): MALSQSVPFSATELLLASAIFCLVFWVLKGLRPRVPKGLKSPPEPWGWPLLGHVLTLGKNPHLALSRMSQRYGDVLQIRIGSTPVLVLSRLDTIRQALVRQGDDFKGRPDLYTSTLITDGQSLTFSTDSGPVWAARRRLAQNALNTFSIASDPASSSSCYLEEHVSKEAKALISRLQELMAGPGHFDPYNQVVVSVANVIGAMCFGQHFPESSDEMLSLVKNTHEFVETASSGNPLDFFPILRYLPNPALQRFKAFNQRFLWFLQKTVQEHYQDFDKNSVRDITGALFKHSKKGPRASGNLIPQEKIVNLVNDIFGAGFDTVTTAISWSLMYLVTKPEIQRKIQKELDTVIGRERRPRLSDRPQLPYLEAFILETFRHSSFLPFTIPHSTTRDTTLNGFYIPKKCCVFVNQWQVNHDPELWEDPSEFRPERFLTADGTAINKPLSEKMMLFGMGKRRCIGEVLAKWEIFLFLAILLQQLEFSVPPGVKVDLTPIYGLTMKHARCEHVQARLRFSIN
Series [10] is described as follows: Cmax in Sprague-Dawley rat at 2 mg/kg, po measured upto 24 hrs by LC-MS/MS method. The class given is ADME, organism-based. Also noted: time < 24 hrs, dose 2 mg/kg, route po. The conditions noted are these: in vivo. A digest of the protocol:
(§4)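 Male SD rats (180−220 g) dosed orally at 2, 6 or 20 mg/kg in escalating fashion, handled as in the mouse study: 12 h fast, acetonitrile extraction of plasma, LC−MS/MS quantification. AUC0−t by trapezoidal method to the last measurable concentration.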

Series [11] concerns Mus musculus. The series can be described thus: Anticonvulsant activity in MES induced Kunming mouse model of seizure at 3 mg/kg, po after 1 hr. The class given is functional. A digest of the protocol:
as §2

For series [12], the target named is T1, CYP3A4. The series can be described thus: Ratio of IC50 for human liver microsome CYP3A4 using midazolam as substrate in absence of NADPH to IC50 for human liver microsome CYP3A4 using midazolam as substrate in presence of NADPH. The settings on record: liver microsomes, probe midazolam, read-out: Ratio IC50. A digest of the protocol: as §1
Series [13] in a line: AUC(0 to t) in Sprague-Dawley rat at 20 mg/kg, po measured upto 24 hrs by LC-MS/MS method. The class given is ADME, organism-based. The settings on record: in vivo. Also on record: dose 20 mg/kg, time < 24 hrs, route po. A digest of the protocol:
as §4

The nature of series [14]: AUC(0 to t) in Sprague-Dawley rat at 2 mg/kg, po measured upto 24 hrs by LC-MS/MS method. In kind it is ADME, organism-based. The conditions noted are these: in vivo. Also on record: dose 2 mg/kg, time < 24 hrs, route po. A digest of the protocol:
as §4

T1 sequence (P08684 whole entry): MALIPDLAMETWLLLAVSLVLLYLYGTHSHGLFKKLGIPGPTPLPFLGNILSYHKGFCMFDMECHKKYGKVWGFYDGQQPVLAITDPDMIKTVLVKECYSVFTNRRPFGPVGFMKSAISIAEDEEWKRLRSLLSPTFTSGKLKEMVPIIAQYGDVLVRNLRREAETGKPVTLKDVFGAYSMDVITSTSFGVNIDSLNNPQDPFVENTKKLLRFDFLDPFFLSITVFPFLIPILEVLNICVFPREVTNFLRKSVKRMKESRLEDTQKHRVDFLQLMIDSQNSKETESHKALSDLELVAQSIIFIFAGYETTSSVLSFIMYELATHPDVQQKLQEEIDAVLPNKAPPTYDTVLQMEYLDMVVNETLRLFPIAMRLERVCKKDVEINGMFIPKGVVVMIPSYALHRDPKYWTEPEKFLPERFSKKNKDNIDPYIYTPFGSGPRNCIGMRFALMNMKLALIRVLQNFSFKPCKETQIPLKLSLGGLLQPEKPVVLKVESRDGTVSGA
Chain of CYP2C19 (P33261 whole entry): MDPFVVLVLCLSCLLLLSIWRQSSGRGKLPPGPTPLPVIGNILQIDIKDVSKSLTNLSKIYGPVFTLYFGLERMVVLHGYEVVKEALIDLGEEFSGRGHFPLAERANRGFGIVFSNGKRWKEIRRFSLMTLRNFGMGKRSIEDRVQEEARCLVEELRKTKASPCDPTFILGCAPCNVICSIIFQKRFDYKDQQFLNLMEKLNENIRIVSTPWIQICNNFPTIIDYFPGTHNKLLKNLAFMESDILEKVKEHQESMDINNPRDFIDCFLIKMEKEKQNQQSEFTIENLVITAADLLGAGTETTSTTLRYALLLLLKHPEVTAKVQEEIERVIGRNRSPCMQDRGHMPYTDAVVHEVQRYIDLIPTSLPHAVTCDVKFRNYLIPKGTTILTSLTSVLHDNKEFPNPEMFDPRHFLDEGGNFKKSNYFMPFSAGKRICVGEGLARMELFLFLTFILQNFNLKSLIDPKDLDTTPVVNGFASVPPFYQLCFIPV
Chain of Cytochrome P450 2C8 (P10632 whole entry): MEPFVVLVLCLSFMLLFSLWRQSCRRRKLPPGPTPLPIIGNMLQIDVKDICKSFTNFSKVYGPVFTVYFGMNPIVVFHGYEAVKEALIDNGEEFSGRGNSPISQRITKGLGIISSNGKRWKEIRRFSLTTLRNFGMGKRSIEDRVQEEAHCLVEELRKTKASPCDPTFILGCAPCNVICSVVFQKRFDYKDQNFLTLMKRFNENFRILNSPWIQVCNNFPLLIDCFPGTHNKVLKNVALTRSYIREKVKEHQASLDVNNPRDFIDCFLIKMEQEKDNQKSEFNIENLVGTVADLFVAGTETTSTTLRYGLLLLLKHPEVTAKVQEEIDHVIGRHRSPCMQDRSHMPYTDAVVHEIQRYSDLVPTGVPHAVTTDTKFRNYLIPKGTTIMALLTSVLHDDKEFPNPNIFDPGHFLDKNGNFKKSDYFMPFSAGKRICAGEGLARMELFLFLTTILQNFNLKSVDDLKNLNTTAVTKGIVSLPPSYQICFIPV

What is called half-life is the time needed for the level to fall by half in the phase considered. What is called Kp is the ratio of the level in a tissue or fluid to that in plasma or blood. A word on the inhibition: it is how much of the control response was suppressed. Higher therefore signals a response far below the control. The term IC50 denotes the concentration that inhibits the measured activity by half. Usually Cmax stands for the highest concentration seen after dosing. One may read the AUC(0-t) as exposure summed from dosing to a finite time, without extrapolation to infinity. A lower AUC(0-t) goes with low exposure. Consider `C#CCN(Cc1ccc(F)cc1)c1cc(C)c(NC(=O)OC)c(C)c1`, for which, in series [1], the half-life amounted to 12.5 min. In series [2], the Kp worked out at 1.4. Also, the IC50 shift at CYP2C19, on CYP3A4 [7] and at CYP3A4 [12] was less than 1.5 each time. Moreover, the inhibition at 0.5 h, up to 50 µM against CYP3A4 [3] and against CYP2D6 was less than 25% each time. Further, the Activity is 40% in the series on Mus musculus [4], 2.77 in series [6], 87.5% in series [8] and 62.5% in the series with Mus musculus [11]. For the same molecule, the Kp at 24 h in series [5] is 2.86. The IC50 on Cytochrome P450 2C8 was determined as 35.2 µM; on Cytochrome P450 1A2, 2.53 µM. Also, the “Ratio ED50” value in the series listed under Rattus norvegicus was determined as 2. Further, the Ratio EC50 in [9] came out at 125. The same molecule registered a Cmax in series [10] of 88.2 ng/mL. The area under the curve AUC(0-t) at 24 h in series [13] worked out at 1920 ng·h/mL; in series [14], 247 ng·h/mL.
